# Rows were chosen to be rich in hits. Some 3.5% of all compounds tested hit in one or more screens of this group.
# rCAG RNA binder: binders of r(CAG) RNA repeats, primary screen, biochemical, fluorescence; r(CAG) RNA repeat, TO-PRO-1 dye displacement fluorescence; inhibition, % at 3 µM; actives 1.3% (n = 370,000); AID 651821, 2012;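 active = inhibition above the plate cutoff, the mean of all test compounds on that plate plus 3 SD, cut at about 35% in these data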;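 note: 0% = DMSO alone and 100% = 100 µM mitoxantrone as full dye displacement; higher means more dye released from RNA so lower well fluorescence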
# TCR-CD3 inh: inhibitors of human TCR-CD3 interaction, primary screen, biochemical, fluorescence, TAMRA-labeled TCR probe; inhibition, % at 9.4 µM; actives 0.37% (n = 360,000); in the data active = inhibition above about 19%;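 note: recombinant mutant TCR 2C K166C tagged with TAMRA read by polarization; 0% = receptor in buffer alone and 100% = receptor with positive control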
# SIAE inh: human SIAE inhibitors, primary screen, biochemical, fluorescence polarization, FP-Rh probe, 1536-well HTS. Sialate O-acetylesterase (Homo sapiens), Q9HAT2. SIAE FP-Rh probe binding. inhibition, % at 9.66 µM. actives 0.69% (n = 370,000);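 active = inhibition above a cutoff: mean of compounds within the control limits plus 3 SD of those, cut at about 17% in these data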;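 note: 0% = plate median of compound wells and 100% = probe without SIAE protein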
# PRMT1 FP inh: PRMT1 methyltransferase inhibitors, primary screen, biochemical, fluorescence polarization; actives 1.3% (n = 370,000); inhibition, % at 2.79 µM; AID 652257, 2013; recombinant PRMT1, activity-based probe fluorescence polarization;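 active = inhibition above about 21% made by adding two undisclosed values, limit read from the data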
# HTRA1 inh: HTRA1 serine protease inhibitors, primary screen, biochemical, fluorescence polarization, HTS; Q92743; recombinant HTRA1, FP-rhodamine activity-based probe; inhibition, % at 5.96 µM; actives 0.5% (n = 340,000); in the data active = inhibition above about 36%;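 note: 0% = enzyme with DMSO and 100% = wells lacking enzyme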
# Target sequence (Q92743 whole entry, looked up): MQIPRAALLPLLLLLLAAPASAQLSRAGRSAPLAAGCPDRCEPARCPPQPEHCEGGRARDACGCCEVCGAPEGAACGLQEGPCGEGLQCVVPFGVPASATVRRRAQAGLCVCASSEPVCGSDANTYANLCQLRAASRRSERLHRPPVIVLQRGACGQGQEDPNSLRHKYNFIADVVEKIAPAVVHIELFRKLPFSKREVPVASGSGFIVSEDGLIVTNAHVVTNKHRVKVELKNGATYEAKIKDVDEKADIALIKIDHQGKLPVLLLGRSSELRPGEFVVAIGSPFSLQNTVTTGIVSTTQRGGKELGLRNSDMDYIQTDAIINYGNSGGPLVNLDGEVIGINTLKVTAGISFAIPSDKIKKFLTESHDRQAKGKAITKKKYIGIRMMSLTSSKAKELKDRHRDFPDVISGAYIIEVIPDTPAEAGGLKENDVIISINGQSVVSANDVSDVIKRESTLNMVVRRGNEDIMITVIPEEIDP
# ABHD4 inh: ABHD4 inhibitors, primary screen, biochemical, fluorescence polarization, mouse. purified mABHD4, FP-Rh probe fluorescence polarization. actives 0.54% (n = 370,000). (Lyso)-N-acylphosphatidylethanolamine lipase (Mus musculus), Q8VD66. inhibition, % at 8.92 µM;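 active = inhibition exceeding the mean over every tested compound plus 3 SD, cut at about 30% in these data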;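 note: 0% = plate median of compound wells and 100% = S159A mutant with DMSO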
#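 Test system: mouse ABHD4 enzyme, wild type. Reagent: FP-Rh fluorescent activity-based probe, added after compound pre-incubation. Timing: pre-incubation 45 min, probe exposure 60 min, at 25 °C. Technique: FP readout, ex 525 nm / em 598 nm. Benchmarks: high control S159A mutant with DMSO, low control median of compound wells.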
# PRMT1 confirm: PRMT1 methyltransferase inhibitors, confirmation, biochemical, fluorescence polarization, triplicate; inhibition, % at 2.79 µM; recombinant His-PRMT1, activity-based probe fluorescence polarization; actives 42% (n = 3,300); shares compounds with PRMT1 FP inh;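 active = mean inhibition across replicates above the hit cutoff derived for the earlier primary screen, cut at about 22% in these data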
# * = called active by the depositor; / = no result shown.
SMILES,rCAG RNA binder,TCR-CD3 inh,SIAE inh,PRMT1 FP inh,HTRA1 inh,ABHD4 inh,PRMT1 confirm
CCC1Oc2ccc(C)cc2N(CC(=O)N(Cc2ccc(C)o2)C2CCCC2)C1=O (stereo not drawn),-2.6,-2.6,5.9,46.7*,-12.5,-6.0,38.0*
O=C(N[C@H]1CC[C@@H]2SC[C@@H](C(=O)O)N2C1=O)OCC1c2ccccc2-c2ccccc21,25.8,/,5.8,-5.4,/,2.8,/
O=C1CCCC2=C1Sc1ccc(Cl)cc1N2,-10.0,-2.2,6.7,9.0,13.4,4.5,/
O=C1CSc2ccc(C(=O)N3CCCC(C(=O)N4CCN(c5ccc(F)cc5)CC4)C3)cc2N1 (stereo not drawn),3.2,/,1.2,1.1,/,1.4,/
Nc1ccccc1SSc1ccccc1N,1.4,-1.1,10.5,82.6*,11.8,4.0,83.8*
Cc1[nH]c2ccccc2c1/C=N/Nc1ccc([N+](=O)[O-])cc1S(=O)(=O)Nc1ccc(Cl)cc1,10.1,-2.6,1.4,2.3,8.8,-0.6,/
CCn1c(C)nc2cc(C(=O)N/N=C/c3cccc(OC)c3O)ccc21,5.0,0.1,-2.3,-4.2,24.1,2.6,/
CCOC(=O)N1CCC(NC(=O)c2ccc(CS(=O)(=O)c3c(Cl)cccc3Cl)o2)CC1,1.4,3.1,-0.1,-1.1,-2.0,1.1,/
Cc1nnc(SCC(=O)Nc2sc3c(c2C(N)=O)CCC(C)C3)[nH]c1=O (stereo not drawn),15.0,2.5,-8.0,25.9*,9.9,8.5,51.0*
O=C(C1CCN(c2ncnc3c2sc2cccc(F)c23)CC1)N1CCN(Cc2ccc(F)cc2)CC1,5.8,/,-5.2,3.5,/,-6.0,/
Cc1ccc(C2/C(=C(/O)c3ccc(Br)cc3)C(=O)C(=O)N2Cc2ccco2)o1 (stereo not drawn),19.5,-0.4,7.3,35.0*,16.9,28.2,9.9
CN(c1ncc(C(F)(F)F)cc1Cl)N1C(=O)C2ONC3(C(=O)CC(C)(C)CC3=O)C2C1=O (stereo not drawn),27.8,0.2,6.5,72.2*,-2.0,-12.0,-7.0
COC(=O)[C@]12C[C@H](CC(=O)N3CCCC3)C(=O)N(Cc3ccco3)C1=C[C@H](COCc1ccccc1)O[C@@H]2C,2.2,/,1.6,-2.4,/,-3.9,/
O=C(CC1Sc2ncnn2C1=O)Nc1ccccc1 (stereo not drawn),3.2,4.0,11.4,76.5*,-1.9,-4.0,74.2*
O=C(O)/C=C\C(=O)Nc1ccccc1C(=O)N1CCC(O)(c2ccc(Cl)cc2)CC1,-1.9,-0.3,4.1,28.8*,-6.7,5.0,-5.8
O=C(CNC(=O)c1ccco1)OCC(=O)c1ccc([N+](=O)[O-])cc1,3.0,-3.4,2.7,47.0*,0.5,7.0,41.9*
CC(C)=C1C2C=CC1C1C(=O)N(c3ccc4c(c3)OCO4)C(=O)C21 (stereo not drawn),-3.8,8.7,-3.8,72.7*,-4.3,6.9,5.0
CCOc1ccc2nc3sc(C(=O)N4CCOCC4)c(N)c3cc2c1,6.9,-6.2,1.2,28.2*,-0.1,3.5,2.8
COc1ccccc1N1C(=O)CC(Sc2n[nH]c(-c3cccc(C)c3)n2)C1=O (stereo not drawn),5.2,5.6,2.6,88.1*,2.4,4.7,72.5*
CC(=O)OCC1=C(C(=O)O)N2C(=O)C(NC(=O)c3ccc(COc4ccc(Cl)cc4)o3)C2SC1 (stereo not drawn),20.4,3.0,-7.9,35.7*,-27.3,1.0,12.0
COc1cc(/C=C(\C#N)C(=O)Nc2cccc(C(=O)O)c2)ccc1OCc1ccc(Cl)cc1,4.3,-8.9,-21.1,7.1,-6.6,-2.8,/
Cc1ccc(NC(=O)/C(=C\c2ccco2)NC(=O)c2ccco2)cc1,17.8,-0.8,4.0,19.5,-0.5,17.2,/
O=C(CCl)Nc1ncc(S(=O)(=O)c2ccc([N+](=O)[O-])cc2)s1,4.6,-2.7,2.5,33.2*,-0.8,4.1,3.2

# From PubChem BioAssay
